Experimental data collected from several papers.
Protocols differ between the studies behind these lines.
Organism: Staphylococcus aureus
Effect on: microbial growth

C=C(C/C=C(\C)CCC=C(C)C)CCC(C)(C)/C=C/CC/C(C)=C\CO[C@H](COP(=O)(O)O[C@H]1O[C@H](C(N)=O)[C@@](C)(O)[C@H](OC(N)=O)[C@H]1O[C@@H]1O[C@H](CO[C@@H]2O[C@H](CO)[C@@H](O)[C@H](O)[C@H]2O)[C@@H](O[C@@H]2O[C@H](C)[C@@H](O[C@@H]3O[C@H](C(=O)NC4=C(O)CCC4=O)[C@H](O)[C@H](O)[C@H]3O)[C@H](O)[C@H]2NC(C)=O)[C@H](O)[C@H]1NC(C)=O)C(=O)O  MIC (broth dilution; 18 h): < 0.75 µg/mL
CN1CCC(CNc2ccc3ncc(-c4cccc(OC(F)(F)F)c4)n3n2)CC1  MIC (NCTC8325): > 30 µM
COc1cc(OC)c2cc(C(=O)NCc3ccc(C)cc3)cc(O)c2c1  MIC (broth dilution; ATCC29213 MSSA): 32 µg/mL
Clc1ccc(-c2nc3ccccc3[nH]2)cc1  MIC (broth dilution; ATCC29213 MSSA): 64 µg/mL
C/C=C(\C)c1cc(O)c(C)c(OC(=O)c2c(C)cc(O)c(Cl)c2O)c1  MIC (broth dilution; ATCC29213): 8 µg/mL
Cc1ccc(C)n1-c1ccc(-c2nnc(-c3c(Cl)cccc3Cl)[nH]2)cc1  MIC (broth dilution; ATCC11632; 18 h): 1 µg/mL
Cc1ccc2nc(-c3ccc(Cl)cc3)n(Cc3ccccc3)c2c1  MIC (broth dilution; ATCC29213 MSSA): 4 µg/mL
CN[C@H](CC(C)C)C(=O)N[C@H]1C(=O)N[C@@H](CC(N)=O)C(=O)N[C@H]2C(=O)N[C@H]3C(=O)N[C@H](C(=O)N[C@H](C(=O)O)c4cc(O)cc(O)c4-c4cc3ccc4O)[C@H](O)c3ccc(c(Cl)c3)Oc3cc2cc(c3O[C@@H]2O[C@H](CO)[C@@H](O)[C@H](O)[C@H]2O[C@H]2C[C@](C)(N)[C@H](O)[C@H](C)O2)Oc2ccc(cc2Cl)[C@H]1O  MIC (ATCC25923): 0.39 µg/mL
Cc1cc(C#N)ccc1C(=O)Nc1ccc(C(=O)N[C@@H](CC(N)=O)C(=O)Nc2ccc(C(=O)Nc3ccc(C(=O)Nc4ccc(C(=O)O)cc4)c(O)c3OC(C)C)cc2)cc1  MIC (ATCC29213): 64 µg/mL
Cc1ccc2nc(-c3ccncc3)[nH]c2c1  MIC (broth dilution; ATCC29213 MSSA): 64 µg/mL
O=C1NC(=S)S/C1=C\c1c2ccccc2c(-c2ccc(N(c3ccccc3)c3ccccc3)cc2)c2ccccc12  MIC (broth dilution; ATCC43300): > 1000 µg/mL
CC1COc2c(N3CCN(C)CC3)c(F)cc3c(=O)c(C(=O)O)cn1c23 (stereo not drawn)  MIC (NCTC8325): 0.5 to 2 µM
O=C(CCCCCCCC[P+](c1ccccc1)(c1ccccc1)c1ccccc1)Nc1cc(O)c(O)c(O)c1.[Br-]  MIC (broth dilution; ATCC43300 MRSA; 18 h): 16 µg/mL
CC1(C)S[C@@H]2[C@H](NC(=O)[C@H](N)c3ccccc3)C(=O)N2[C@H]1C(=O)O  MIC (broth dilution): 0.02 µg/mL
CC(C)Oc1c(NC(=O)c2ccc(NC(=O)[C@H](CC(N)=O)NC(=O)c3ccc(NC(=O)c4ccc([N+](=O)[O-])c5cccnc45)cc3)cc2)ccc(C(=O)Nc2ccc(C(=O)O)cc2)c1O  MIC (ATCC29213): > 64 µg/mL
O=[N+]([O-])c1cnc2ccccc2c1O  MIC: > 128 µg/mL
c1ccc2c(-c3nc4ccccc4[nH]3)c3ccccc3cc2c1  MIC (broth dilution; ATCC29213 MSSA): 32 µg/mL
COc1cccc(OC)c1C(=O)N[C@@H]1C(=O)N2[C@@H]1SC(C)(C)[C@@H]2C(=O)O  MIC (broth dilution; 25923): 3.13 µM
COC1/C=C/OC2(C)Oc3c(C)c(O)c4c(O)c(c5c(nc6cc(C)ccn65)c4c3C2=O)NC(=O)/C(C)=C\C=C\C(C)C(O)C(C)C(O)C(C)C(OC(C)=O)C1C (stereo not drawn)  MIC: ≤ 0.06 µg/mL
C/C=C(\C)c1cc(OC(=O)c2c(O)c(C)c(O)c(Cl)c2/C(C)=C/C)c(C)c(O)c1C(=O)O  MIC (broth dilution; 16162): 32 µg/mL
CCCCCC(=O)Oc1c(C)c(O)c(C(=O)/C=C/c2ccccc2)c(OC)c1C  MIC (broth dilution; ATCC25923): > 5000 µg/mL
O=C(O)CN1C(=O)/C(=C/c2ccc(-c3ccc(N(c4ccccc4)c4ccccc4)cc3)cc2)NC1=S  MIC (broth dilution; ATCC6538): 1.95 µg/mL
CNC(=O)CN1CCC(Oc2cc3c(Nc4cccc(Cl)c4F)ncnc3cc2OC)CC1  MIC (NCTC8325): > 30 µM
C[n+]1c(/C=C/c2c[nH]c3ccccc23)cc(/C=C2\Sc3ccccc3N2CCCN2CCOCC2)c2ccccc21.[I-]  MIC (broth dilution; ATCCBAA44): 8 µg/mL
N#Cc1c(O)c2c(-c3ccc(-c4ccccc4O)cc3)csc2[nH]c1=O  MIC (NCTC8325): > 30 µM
CC1=NN(CNC(=O)c2ccccc2)C(=O)C1=NNn1c(-c2ccccc2)nc2ccccc2c1=O  MIC (broth dilution; 24 h): 51.9 µM
Cc1nc(Nc2ncc(C(=O)Nc3c(C)cccc3Cl)s2)cc(N2CCN(CCO)CC2)n1  MIC (NCTC8325): > 30 µM
O=C(CCCN1CCC(O)(c2ccc(Cl)cc2)CC1)c1ccc(Br)cc1  MIC: > 128 µg/mL
CC(C)Oc1c(NC(=O)c2ccc(NC(=O)[C@H](CC(N)=O)NC(=O)c3ccc(NC(=O)c4ccc([N+](=O)[O-])c(OC(C)C)c4O)cc3)cc2)ccc(C(=O)Nc2ccc(C(=O)O)cc2)c1O  MIC (ATCC29213): > 64 µg/mL
Cc1cnc(Nc2ccc(OCCN3CCCC3)cc2)nc1Nc1cccc(S(=O)(=O)NC(C)(C)C)c1  MIC (NCTC8325): > 30 µM
COc1c(C)c(OC)c2c(c1C)OC(c1ccccc1)CC2=O (stereo not drawn)  MIC (broth dilution; ATCC25923): 5000 µg/mL
Oc1ccccc1-c1nc2ccccc2[nH]1  MIC (broth dilution; ATCC29213 MSSA): 256 µg/mL
C/C=C(\C)c1cc(OC(=O)c2c(C)c(Cl)c(O)c(Cl)c2O)c(C)c(O)c1C(=O)O  MIC (broth dilution; 16162): 64 µg/mL
CC(C)Oc1c(NC(=O)c2ccc(NC(=O)[C@H](CC(N)=O)NC(=O)c3ccc(NC(=O)c4ccc(C#N)cc4)cc3)cc2)ccc(C(=O)Nc2cccc(C(=O)O)c2)c1O  MIC (ATCC29213): 2 µg/mL
CC(C)(O/N=C(\C(=O)N[C@@H]1C(=O)N2C(C(=O)[O-])=C(C[n+]3ccccc3)CS[C@H]12)c1csc(N)n1)C(=O)O  MIC (broth dilution; ATCC25923; 18 h): 1 µg/mL
O=C(Cc1ccc(Cl)c(C(F)(F)F)c1)Nc1ccc2c(c1)OC(F)(F)O2  MIC (NCTC8325; 24 h): > 100 µM
O=C1NC(=S)N/C1=C\c1c2ccccc2c(-c2ccc(N(c3ccccc3)c3ccccc3)cc2)c2ccccc12  MIC (broth dilution; ATCC25923): > 1000 µg/mL
Cc1ccc2nc(-c3ccc(Cl)cc3)[nH]c2c1  MIC (broth dilution; ATCC29213 MSSA): 256 µg/mL
C[C@@H](O)[C@H]1C(=O)N2C(C(=O)O)=C(S[C@@H]3CN[C@H](C(=O)N(C)C)C3)[C@H](C)[C@H]12  MIC (broth dilution; 24 h): 0.0625 µg/mL
Oc1ccc(-c2nc(-c3ccc(F)cc3)c(-c3ccncc3)[nH]2)cc1  MIC (NCTC8325): > 30 µM
O=C(O)CN1C(=O)/C(=C/c2c3ccccc3c(-c3ccc(N(c4ccccc4)c4ccccc4)cc3)c3ccccc23)SC1=S  MIC (broth dilution; ATCC43300): > 1000 µg/mL
COc1cccc(NCc2ccc(Oc3ccccn3)cc2)c1  MIC: 1.6 µg/mL
